The record followed here is ChEMBL document CHEMBL4308838, “Subtle Modifications to the Indole-2-carboxamide Motif of the Negative Allosteric Modulator N-(( trans)-4-(2-(7-Cyano-3,4-dihydroisoquinolin-2(1 H)-yl)ethyl)cyclohexyl)-1 H-indole-2-carboxamide (SB269652) Yield Dramatic Changes in Pharmacological Activity at the Dopamine D2 Receptor” (J Med Chem, 2018).

Assay type in all cases: cell-based
Test [1] concerns the target D(2) dopamine receptor (Homo sapiens) (UniProt P14416). In words: Negative allosteric modulation of human D2LR expressed in Flp-In-CHO cells assessed as inhibition of dopamine-indued ERK1/2 phosphorylation preincubated for 30 mins followed by dopamine addition and measured after 5 mins by AlphaScreen assay. In outline: (§1)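 pERK1/2 signalling through the long D2 isoform (D2LR) expressed in FlpIn CHO cells. Test ligands were measured against increasing dopamine concentrations. Curves were fitted with an operational model of allosterism (functional affinity KB, cooperativity α, efficacy modulation β, net αβ) and with a Gaddum-Schild model (KB, Schild slope). The better fit was chosen by F-test. Mean ± SEM of three experiments run in duplicate.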

Test [2] shares this target. In words: Negative allosteric modulation of human D2LR expressed in Flp-In-CHO cells assessed as inhibition of dopamine-indued ERK1/2 phosphorylation by measuring negative co-operativity factor preincubated for 30 mins followed by dopamine addition and measured after 5 mins by AlphaScreen assay. In outline: as §1
In general terms: In Alpha technology, singlet oxygen from a donor bead excites a nearby acceptor bead.

For test [3] the target is unchanged. Put plainly: Negative allosteric modulation of human D2LR expressed in Flp-In-CHO cells assessed as inhibition of dopamine-indued ERK1/2 phosphorylation preincubated for 30 mins followed by dopamine addition and measured after 5 mins by AlphaScreen assay relative to control. In outline: as §1
The target is the same in test [4]. Put plainly: Negative allosteric modulation of human D2LR expressed in Flp-In-CHO cells assessed as inhibition of dopamine-indued ERK1/2 phosphorylation by measuring co-operativity factor preincubated for 30 mins followed by dopamine addition and measured after 5 mins by AlphaScreen assay relative to control. In outline: as §1
Test [5] shares this target. Put plainly: Negative allosteric modulation of human D2LR expressed in Flp-In-CHO cells assessed as inhibition of dopamine-indued ERK1/2 phosphorylation by measuring effect on dopamine efficacy preincubated for 30 mins followed by dopamine addition and measured after 5 mins by AlphaScreen assay. The procedure, abridged: as §1
Test [6] shares this target. In words: Negative allosteric modulation of human D2LR expressed in Flp-In-CHO cells assessed as inhibition of dopamine-indued ERK1/2 phosphorylation by measuring co-operativity factor preincubated for 30 mins followed by dopamine addition and measured after 5 mins by AlphaScreen assay. The procedure, abridged: as §1
Test [7] shares this target. Put plainly: Negative allosteric modulation of human D2LR expressed in Flp-In-CHO cells assessed as inhibition of dopamine-indued ERK1/2 phosphorylation by measuring effect on dopamine efficacy preincubated for 30 mins followed by dopamine addition and measured after 5 mins by AlphaScreen assay relative to control. In outline: as §1

D(2) dopamine receptor (Homo sapiens), sequence (P14416 whole entry, canonical isoform): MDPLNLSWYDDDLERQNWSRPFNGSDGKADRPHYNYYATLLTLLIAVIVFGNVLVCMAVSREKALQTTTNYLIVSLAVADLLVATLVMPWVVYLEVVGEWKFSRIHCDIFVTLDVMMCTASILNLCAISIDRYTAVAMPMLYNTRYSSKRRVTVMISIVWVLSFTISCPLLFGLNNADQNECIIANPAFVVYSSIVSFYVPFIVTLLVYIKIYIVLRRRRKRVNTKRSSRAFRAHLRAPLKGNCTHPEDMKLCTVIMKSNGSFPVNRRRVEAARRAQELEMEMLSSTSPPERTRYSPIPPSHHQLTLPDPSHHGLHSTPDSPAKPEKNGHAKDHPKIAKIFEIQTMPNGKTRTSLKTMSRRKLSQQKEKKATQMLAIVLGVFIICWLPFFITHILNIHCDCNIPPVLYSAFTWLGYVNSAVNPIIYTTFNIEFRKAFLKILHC

With `N#Cc1ccc2c(c1)CN(CC[C@H]1CC[C@H](NC(=O)c3cc4sccc4[nH]3)CC1)CC2`, in test [1], the Kb amounted to 87 nM and the pKb (commonly the Kb on a negative log10 scale, so that one unit is a factor of ten) was 7.06.

As to `N#Cc1ccc2c(c1)CN(CC[C@H]1CC[C@H](NC(=O)c3cc4ccc(F)cc4[nH]3)CC1)CC2`, in test [1], the Kb is 219 nM and the pKb came to 6.66. Moreover, in test [2], the Activity came to 0.065 and the log(activity) was -1.19. Besides, the fold change (FC) in test [3] came to 15.

`N#Cc1ccc2c(c1)CN(CC[C@H]1CC[C@H](NC(=O)c3cc4cccnc4[nH]3)CC1)CC2`: the negative logarithm of the Kb (pKb) in test [1] came out at 7.63. Also, in test [2], the Activity stood at 0.038 and the log(activity) is -1.42. Further, in test [3], the fold change (FC) is 26.

Turning to `COc1ccc2[nH]c(C(=O)N[C@H]3CC[C@H](CCN4CCc5ccc(C#N)cc5C4)CC3)cc2c1`, in test [1], the Kb was 2 nM and the pKb was determined as 8.7.

Consider `N#Cc1ccc2c(c1)CN(CC[C@H]1CC[C@H](NC(=O)c3cc4cccc(F)c4[nH]3)CC1)CC2`, for which, in test [1], the Kb was 4.5 nM and the pKb turned out to be 8.35. Also, in test [2], the Activity stood at 0.016 and the log(activity) was -1.79. Further, the fold change (FC) in test [3] turned out to be 62.

With `COc1cccc2cc(C(=O)N[C@H]3CC[C@H](CCN4CCc5ccc(C#N)cc5C4)CC3)[nH]c12`, in test [1], the Kb was determined as 51 nM and the negative logarithm of the Kb (pKb) turned out to be 7.29.

In the case of `N#Cc1ccc2c(c1)CN(CC[C@H]1CC[C@H](NC(=O)c3cc4ccncc4[nH]3)CC1)CC2`, in test [1], the Kb stood at 2.7 nM and the pKb is 8.57. Also, in test [2], the Activity is 0.00055 and the log(activity) is -3.26. The fold change (FC) in test [3] was 1800.

Take `COc1ccc2cc(C(=O)N[C@H]3CC[C@H](CCN4CCc5ccc(C#N)cc5C4)CC3)[nH]c2c1`: in test [1], the Kb worked out at 25 nM and the pKb worked out at 7.6.

In the case of `N#Cc1ccc2c(c1)CN(CC[C@H]1CC[C@H](NC(=O)c3c[nH]c4cccnc34)CC1)CC2`, the Kb in test [1] turned out to be 0.148 nM. Moreover, the pKb in test [1] amounted to 9.83. Also, the fold change (FC) in test [4] is 21; in test [7], 6. In addition, the values for the Activity in test [5] and in test [6] were 0.16 and 0.048, respectively. Also, the log(activity) in test [5] was -0.8; in test [6] it was -1.32.

`N#Cc1ccc2c(c1)CN(CC[C@H]1CC[C@H](NC(=O)c3cc4c(F)cccc4[nH]3)CC1)CC2`: in test [1], the Kb was 47 nM and the negative logarithm of the Kb (pKb) is 7.33. Further, in test [2], the Activity worked out at 0.032 and the log(activity) is -1.5. Further, the fold change (FC) in test [3] was determined as 32.

Regarding `N#Cc1ccc2c(c1)CN(CC[C@H]1CC[C@H](NC(=O)c3cnn4ccccc34)CC1)CC2`, in test [1], the Kb came out at 40 nM and the negative-log Kb (pKb) is 7.39.

In the case of `COc1cccc2[nH]c(C(=O)N[C@H]3CC[C@H](CCN4CCc5ccc(C#N)cc5C4)CC3)cc12`, in test [1], the Kb was 617 nM and the negative logarithm of the Kb (pKb) is 6.21. Moreover, in test [2], the Activity came out at 0.3 and the log(activity) was -0.52. Further, the fold change (FC) in test [3] was found to be 3.

As to `N#Cc1ccc2c(c1)CN(CC[C@H]1CC[C@H](NC(=O)c3c[nH]c4ncccc34)CC1)CC2`, in test [1], the Kb turned out to be 34 nM and the pKb was 7.47. Further, in test [2], the Activity stood at 0.032 and the log(activity) is -1.5. Also, the fold change (FC) in test [3] was 32.

`N#Cc1ccc2c(c1)CN(CC[C@H]1CC[C@H](NC(=O)c3c[nH]c4ccccc34)CC1)CC2`: in test [1], the Kb came to 63 nM and the pKb came out at 7.2.

With `N#Cc1ccc2c(c1)CN(CC[C@H]1CC[C@H](NC(=O)c3c[nH]c4cnccc34)CC1)CC2`, in test [1], the Kb stood at 10 nM and the pKb was 8. Also, in test [2], the Activity amounted to 0.0036 and the log(activity) is -2.44. For the same compound, in test [3], the fold change (FC) came out at 275.

In the case of `N#Cc1ccc2c(c1)CN(CC[C@H]1CC[C@H](NC(=O)c3cc4ccccn4n3)CC1)CC2`, in test [1], the Kb came out at 165 nM and the negative logarithm of the Kb (pKb) worked out at 6.78. Besides, in test [2], the Activity stood at 0.03 and the log(activity) is -1.52. Moreover, the fold change (FC) in test [3] came out at 33.

In the case of `N#Cc1ccc2c(c1)CN(CC[C@H]1CC[C@H](NC(=O)c3c[nH]c4ccncc34)CC1)CC2`, in test [1], the Kb stood at 3.5 nM and the pKb stood at 8.46.

Consider `N#Cc1ccc2c(c1)CN(CC[C@H]1CC[C@H](NC(=O)c3cnc4ccccn34)CC1)CC2`, for which, in test [1], the Kb stood at 24 nM and the pKb is 7.62. For the same compound, in test [2], the Activity was determined as 0.0048 and the log(activity) was -2.31. Besides, in test [3], the fold change (FC) turned out to be 210.

As for `N#Cc1ccc2c(c1)CN(CC[C@H]1CC[C@H](NC(=O)c3cc4cc(F)ccc4[nH]3)CC1)CC2`, in test [1], the Kb amounted to 6.8 nM and the pKb is 8.17. Also, in test [2], the Activity worked out at 0.016 and the log(activity) is -1.8. In addition, the fold change (FC) in test [3] turned out to be 63.
